We go through five molecules from paper PMC9398548 (European journal of pharmaceutical sciences : official …, 2020).

Read-outs that look alike come from different tables or passages of the source. Some results are limits rather than exact numbers.

Test [1] has as its system murine leukemia P-388 cells. The following applies: read-out: antiproliferative IC50, P-388 cells; ref Bonnet et al., 2014; cited from earlier work.
Test [2] deals with human prostate cancer PC-3 cells. The conditions noted are these: read-out: antiproliferative IC50, PC-3 cells; ref Bonnet et al., 2014; cited from earlier work.
Test [3] has as its system human colon cancer HT-29 cells. The conditions noted are these: read-out: antiproliferative IC50, HT-29 cells; ref Bonnet et al., 2014; cited from earlier work.
The test system of a further test is K562 cells. Briefly: MTT cytotoxicity assay in K562 cells. It counts as cell-based. The conditions noted are these: read-out: K562- IC50. Summed up: (§1)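 Cells were grown in suspension in RPMI 1640 with 10% FBS and penicillin/streptomycin/amphotericin B at 37 °C under 5% CO2. They were seeded at ~5×10^3 cells/well, kept overnight, then exposed to test compounds diluted in DMSO for 48 h. Cells were pelleted (300 g, 4 °C, 5 min) and washed twice in phosphate buffer. MTT (5 mg/ml stock) was added for 4 h at 37 °C, formazan dissolved in DMSO, and A570 read. Triplicate; IC50 given as mean±SD.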
For orientation: Tetrazolium dyes change colour on reduction, which living cells bring about.

The next test concerns the target HDAC4 (Homo sapiens, UniProt P56524). Briefly: HDAC enzyme activity assay, HDAC4. It counts as biochemical. Summed up: (§2)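 Enzymes were recombinant: HDAC8, and the codon-optimised human HDAC4 catalytic domain (pET14b). Serial inhibitor dilutions in 25 mM Tris-HCl, 75 mM KCl, 0.001% Pluronic F-127, pH 8.0 were pre-incubated with enzyme for 1 h at 30 °C. Reaction ran 60 min at 30 °C with 20 μM Boc-Lys(trifluoroacetyl)-AMC and was stopped with 1.7 μM SATFMK. Trypsin (0.4 mg/ml) released AMC; fluorescence read at Ex 350/Em 450 nm. Triplicate; IC50 from dose-response curves.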

A further test addresses T1, HDAC6 (Homo sapiens, UniProt Q9UBN7).
T1 sequence (Q9UBN7 1-1215): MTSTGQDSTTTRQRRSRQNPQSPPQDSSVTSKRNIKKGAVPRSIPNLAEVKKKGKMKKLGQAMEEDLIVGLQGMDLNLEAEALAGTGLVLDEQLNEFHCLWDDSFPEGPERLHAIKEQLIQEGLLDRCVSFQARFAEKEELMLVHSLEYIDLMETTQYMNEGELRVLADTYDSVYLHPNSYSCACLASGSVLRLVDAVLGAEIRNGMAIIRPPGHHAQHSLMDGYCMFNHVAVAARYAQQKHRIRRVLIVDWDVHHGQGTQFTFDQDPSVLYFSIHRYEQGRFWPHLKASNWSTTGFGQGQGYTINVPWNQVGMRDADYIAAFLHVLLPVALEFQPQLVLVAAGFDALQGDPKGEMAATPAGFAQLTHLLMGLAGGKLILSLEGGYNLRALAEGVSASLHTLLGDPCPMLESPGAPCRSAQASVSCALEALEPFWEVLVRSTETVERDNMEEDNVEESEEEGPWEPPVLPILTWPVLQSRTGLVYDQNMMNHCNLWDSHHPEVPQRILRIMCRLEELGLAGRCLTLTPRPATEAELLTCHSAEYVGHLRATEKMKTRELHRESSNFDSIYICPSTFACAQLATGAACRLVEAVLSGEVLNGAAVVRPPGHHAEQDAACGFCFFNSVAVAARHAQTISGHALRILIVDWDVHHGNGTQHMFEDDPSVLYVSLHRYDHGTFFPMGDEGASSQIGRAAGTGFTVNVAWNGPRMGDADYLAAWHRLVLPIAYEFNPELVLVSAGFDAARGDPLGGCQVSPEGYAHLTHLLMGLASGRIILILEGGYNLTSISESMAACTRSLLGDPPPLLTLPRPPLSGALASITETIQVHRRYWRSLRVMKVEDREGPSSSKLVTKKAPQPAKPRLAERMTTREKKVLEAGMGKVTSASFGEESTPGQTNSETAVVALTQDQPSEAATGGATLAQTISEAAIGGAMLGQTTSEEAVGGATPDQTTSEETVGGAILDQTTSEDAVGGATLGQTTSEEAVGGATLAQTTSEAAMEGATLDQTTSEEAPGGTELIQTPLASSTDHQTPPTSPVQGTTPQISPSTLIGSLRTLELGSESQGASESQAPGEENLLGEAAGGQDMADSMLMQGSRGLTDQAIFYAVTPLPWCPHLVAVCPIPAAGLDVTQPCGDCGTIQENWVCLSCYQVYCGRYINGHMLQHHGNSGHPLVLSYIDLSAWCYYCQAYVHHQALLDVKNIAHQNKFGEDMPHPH
Briefly: HDAC enzyme activity assay, HDAC6. It counts as biochemical.

The target in a further test is T2, HDAC8 (Homo sapiens, UniProt Q9BY41).
T2 sequence (Q9BY41 1-377): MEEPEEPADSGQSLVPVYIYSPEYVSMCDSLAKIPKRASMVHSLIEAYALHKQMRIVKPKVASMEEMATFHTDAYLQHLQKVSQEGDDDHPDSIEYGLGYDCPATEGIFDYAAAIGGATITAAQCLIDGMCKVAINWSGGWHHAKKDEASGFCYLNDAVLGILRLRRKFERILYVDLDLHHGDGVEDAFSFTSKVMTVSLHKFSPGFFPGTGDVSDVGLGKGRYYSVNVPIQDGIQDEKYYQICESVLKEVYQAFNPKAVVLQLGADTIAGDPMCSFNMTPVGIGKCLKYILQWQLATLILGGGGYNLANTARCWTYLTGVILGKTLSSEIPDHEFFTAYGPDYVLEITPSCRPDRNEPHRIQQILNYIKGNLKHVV
Nature of the test: HDAC enzyme activity assay, HDAC8. The class given is biochemical. The following applies: for HDAC-8 relative enzyme activity: primary screening at 50 μM. Summed up:
as §2

The target of another test is HDAC1 (Homo sapiens, UniProt Q13547). Nature of the test: HDAC enzyme activity assay, HDAC1. It counts as biochemical.
A further test deals with CEM cells. Nature of the test: MTT cytotoxicity assay in CEM cells. The class given is cell-based. The following applies: read-out: CEM- IC50, 48 h, Mean±SD, n=3. Summed up:
as §1

Setting [4] is: read-out: HDAC4 IC50, Means ±SD, n=3.
Setting [5] is: read-out: HDAC6 IC50, Means ±SD, n=3.
The mark [6] stands for this setting: read-out: HDAC8 IC50, Means ±SD, n=3.
Where [7] appears, read: read-out: HDAC1 IC50, Means ±SD, n=3.

Chain of HDAC4 (P56524 655-1084 limits assumed): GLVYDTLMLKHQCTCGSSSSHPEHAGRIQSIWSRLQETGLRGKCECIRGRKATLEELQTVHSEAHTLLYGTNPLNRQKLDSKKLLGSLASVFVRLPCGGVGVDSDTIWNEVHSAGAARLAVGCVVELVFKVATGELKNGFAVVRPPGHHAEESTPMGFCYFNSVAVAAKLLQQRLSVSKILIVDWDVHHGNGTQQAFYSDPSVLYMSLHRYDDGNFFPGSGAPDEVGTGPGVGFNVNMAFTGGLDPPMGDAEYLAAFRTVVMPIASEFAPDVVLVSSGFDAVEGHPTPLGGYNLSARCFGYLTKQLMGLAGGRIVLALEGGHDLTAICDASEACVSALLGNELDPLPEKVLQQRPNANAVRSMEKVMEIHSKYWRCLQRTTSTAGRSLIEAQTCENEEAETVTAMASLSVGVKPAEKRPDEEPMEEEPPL
Chain of HDAC1 (Q13547 whole entry, species assumed): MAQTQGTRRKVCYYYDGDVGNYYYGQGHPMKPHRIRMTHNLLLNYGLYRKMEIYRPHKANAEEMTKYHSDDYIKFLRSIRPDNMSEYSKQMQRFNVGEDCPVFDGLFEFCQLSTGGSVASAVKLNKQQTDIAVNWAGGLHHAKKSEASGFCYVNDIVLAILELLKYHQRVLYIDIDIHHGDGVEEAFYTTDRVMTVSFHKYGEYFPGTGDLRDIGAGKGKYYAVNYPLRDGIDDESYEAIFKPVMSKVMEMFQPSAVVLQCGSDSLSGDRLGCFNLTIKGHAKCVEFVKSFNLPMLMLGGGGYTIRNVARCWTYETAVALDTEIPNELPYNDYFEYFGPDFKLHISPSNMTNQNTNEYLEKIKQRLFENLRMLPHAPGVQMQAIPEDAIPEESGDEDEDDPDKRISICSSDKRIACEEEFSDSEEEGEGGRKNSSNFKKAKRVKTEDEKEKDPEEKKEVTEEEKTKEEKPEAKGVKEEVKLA

For orientation: IC50 means the concentration that inhibits the measured activity by half. `O=C1C[C@@H]2/C(=C(O)\C=C\c3ccccc3)C(=O)C=C[C@@H]2O1` [(+)-Cryptocaryone]: the IC50 in test [1] is 0.04 µM; in [2] it was 1.6 µM; in test [3], 0.32 µM.

`O=C(CN1C(=O)SC(=Cc2ccc(Br)cc2)C1=O)Nc1ccc(Cl)cc1C(F)(F)F` [Compound G1, 2-[5-(4-Bromobenzylidene)-2,4-dioxo-thiazolidin-3-yl]-N-(4-chloro-2-trifluromethylphenyl) acetamide]: the IC50 is 24 ± 0.58 µM in the test with K562 cells (MTT, 48 h, Mean±SD, n=3); > 50 µM at HDAC4 (setting [4]); 16 ± 2 µM on HDAC6 (setting [5]); 20 ± 3 µM at HDAC8 (setting [6]); > 50 µM on HDAC1 (setting [7]); 25.1 ± 1.84 µM in the test with CEM cells. Further, the “HDAC-8 relative enzyme activity” value at HDAC8 was < 50%.

Turning to `Cc1ccc(C=C2SC(=O)N(CC(=O)Nc3ccc(Cl)cc3C(F)(F)F)C2=O)cc1C` [Compound G3, N-(4-Chloro-2-trifluoromethylphenyl)-2-[5-(3,4-dimethylbenzylidene)-2,4-dioxothiazolidin-3-yl] acetamide], the IC50 is 26.4 ± 3.07 µM with K562 cells (MTT, 48 h, Mean±SD, n=3); > 50 µM at HDAC4 (setting [4]); 17 ± 2 µM at HDAC6 (setting [5]); 16 ± 2 µM at HDAC8 (setting [6]); > 50 µM on HDAC1 (setting [7]); 25.9 ± 2.95 µM in the test on CEM cells. Further, the “HDAC-8 relative enzyme activity” value at HDAC8 is < 50%.

`Cc1ccc(C=C2SC(=O)N(CC(=O)Nc3ccc(Cl)cc3C(F)(F)F)C2=O)cc1` [Compound G11, N-(4-Chloro-2-trifluoromethylphenyl)-2-[5-(4-methylbenzylidene)-2,4-dioxothiazolidin-3-yl]acetamide]: the IC50 in the test on K562 cells (Homo sapiens, K562, 48 h) is 34.6 ± 3.57 µM; against HDAC4, > 50 µM; on HDAC6, 14 ± 3 µM; on HDAC8, 18 ± 2 µM; at HDAC1, 31 ± 1.1 µM. Moreover, the “HDAC-8 relative enzyme activity” value at HDAC8 was < 50%.

`O=C(CN1C(=O)SC(=Cc2ccccc2)C1=O)Nc1ccc(Cl)cc1C(F)(F)F` [Compound G13, 2-[5-Benzylidene-2,4-dioxothiazolidin-3-yl]-N-(4-chloro-2-trifluoromethylphenyl)acetamide]: the IC50 in the test on K562 cells (Homo sapiens, K562, 48 h) is 41.7 ± 3.9 µM; against HDAC4, > 50 µM; at HDAC6, 42 µM; against HDAC8, 11 ± 1 µM; on HDAC1, > 50 µM. Also, the “HDAC-8 relative enzyme activity” value on HDAC8 is recorded as < 50%.
